Here are results for five compounds from ChEMBL document CHEMBL1156577, “Moromycins A and B, isolation and structure elucidation of C-glycosylangucycline-type antibiotics from Streptomyces sp. KY002” (2008).

In brackets after ≈: the same amount, converted by molar mass.

Assay [1] concerns L1210. The assay is described as follows: Cytotoxicity against cultured mouse L1210 cells.
In assay [2] the test system is MCF7. The assay is described as follows: Cytotoxicity against human MCF7 cells after 48 hrs by SRB assay. The format is functional. As to conditions: MCF7, 48 h; for CC50: read-out: LC50 (the source's name). Summed up: (§1)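 In vitro: human lung H-460 and human breast MCF-7 cell lines exposed to drugs for 48 h. Growth read by sulforhodamine B (SRB) staining.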
In assay [3] the test system is NCI-H460. The experiment in a line: Cytotoxicity against human H460 cells after 48 hrs by SRB assay. The format is functional. The conditions noted are these: NCI-H460, 48 h; for CC50: read-out: LC50 (the source's name). Summed up: as §1

In turn, `CC[C@@]1(O)C[C@H](O[C@H]2C[C@H](N(C)C)[C@H](O[C@H]3C[C@@H]4O[C@H]5CC(=O)[C@@H](C)O[C@H]5O[C@@H]4[C@H](C)O3)[C@H](C)O2)c2c(cc3c(c2O)C(=O)c2c(O)cccc2C3=O)[C@H]1C(=O)OC` [ACLACINOMYCIN B] showed an ID50 in assay [1] of 0.24 µg/mL (≈ 0.296 µM).

`CC[C@@]1(O)C[C@H](O[C@H]2C[C@H](N(C)C)[C@H](O[C@H]3C[C@H](O)[C@H](O[C@H]4CCC(=O)[C@H](C)O4)[C@H](C)O3)[C@H](C)O2)c2c(cc3c(c2O)C(=O)c2c(O)cccc2C3=O)[C@H]1C(=O)OC` [ACLARUBICIN] came in with an ID50 in assay [1] of 0.12 µg/mL (≈ 0.148 µM).

On to `C[C@@H]1O[C@@H](O[C@H]2CC[C@H](O[C@@]3(C)CC(=O)c4c(ccc5c4C(=O)c4ccc([C@H]6C[C@H]7O[C@H]8CC(=O)[C@H](C)O[C@H]8O[C@@H]7[C@@H](C)O6)c(O)c4C5=O)C3)O[C@H]2C)C=CC1=O` [MOROMYCIN A], for which, in assay [2], the GI50 came to 25.1 µM, the concentration for total growth inhibition (TGI) was found to be 38.9 µM and the CC50 stood at 55 µM. Moreover, in assay [3], the GI50 turned out to be 18.7 µM, net growth stopped (TGI) at 51.2 µM and the CC50 was 69.1 µM.

In the case of `C[C@@H]1O[C@H]2O[C@@H]3[C@@H](C)O[C@@H](c4ccc5c(c4O)C(=O)c4ccc6c(c4C5=O)C(=O)C[C@](C)(O)C6)C[C@H]3O[C@H]2CC1=O` [MOROMYCIN B], in assay [2], the concentration for 50% growth inhibition (GI50) worked out at 5.6 µM, the TGI was found to be 9.2 µM and the CC50 came out at 16.3 µM. Besides, in assay [3], the 50% growth inhibitory concentration (GI50) came to 4.1 µM, total growth inhibition (TGI) required 14.1 µM and the CC50 came to 52.3 µM.

Turning to `C[C@@H]1O[C@@H](O[C@H]2CC[C@H](O[C@@]3(C)CC(=O)[C@]4(O)C5=C(C=C[C@]4(O)C3)C(=O)c3c(ccc([C@H]4C[C@H]6O[C@H]7CC(=O)[C@H](C)O[C@H]7O[C@@H]6[C@@H](C)O4)c3O)C5=O)O[C@H]2C)C=CC1=O` [SAQUAYAMYCIN B], in assay [2], the GI50 was 15.2 µM, total growth inhibition (TGI) required 21.3 µM and the CC50 was found to be 28.1 µM. In assay [3], halving of growth (GI50) required 12.2 µM, the total growth inhibition concentration (TGI) was 26.5 µM and the CC50 was determined as 34.3 µM.
